In ChEMBL document CHEMBL5661979, “Pharmacological inhibition of BMK1 suppresses tumor growth through promyelocytic leukemia protein” (Cancer Cell, 2010) one finds Activity, inhibition and IC50 data, which are given here for one molecule.

Molecules are shown by their SMILES. Activity calls are given as the source filed them. The calls are words filed in the database; no cut-off is given here. Bounds are passed on as bounds.

Test [1] relates to Lewis lung carcinoma. As to the kind of experiment: Antitumor activity against PML knock down mouse LL2 cells allografted in C57Bl/6 mouse assessed as reduction tumor growth at 50 mg/kg, ip administered on day 7 post implantation measured after 17 days. It is filed as functional, organism-based. The settings on record: time 10.0 day.
For test [2], the target named is T1, Interleukin-1 receptor-associated kinase 4 (Homo sapiens) (UniProt Q9NWZ3).
T1 sequence (whole entry): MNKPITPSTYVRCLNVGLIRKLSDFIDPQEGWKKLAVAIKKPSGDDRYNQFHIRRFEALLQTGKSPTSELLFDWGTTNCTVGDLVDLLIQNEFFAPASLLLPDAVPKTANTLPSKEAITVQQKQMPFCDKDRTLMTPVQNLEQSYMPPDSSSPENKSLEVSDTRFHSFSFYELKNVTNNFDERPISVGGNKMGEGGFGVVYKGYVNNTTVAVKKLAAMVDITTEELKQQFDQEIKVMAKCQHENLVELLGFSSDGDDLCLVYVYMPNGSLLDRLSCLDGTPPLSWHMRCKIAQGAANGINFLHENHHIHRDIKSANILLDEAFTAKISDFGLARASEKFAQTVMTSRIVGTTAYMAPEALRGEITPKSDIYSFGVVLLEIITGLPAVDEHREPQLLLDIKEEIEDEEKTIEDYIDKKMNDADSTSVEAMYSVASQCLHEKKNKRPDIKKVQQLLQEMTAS
Kind of test: Inhibition of IRAK4 in human HeLa cells lysate at 10 uM pre incubated for 15 mins followed by ATP acyl phosphate probe addition and measured after 10 mins by LC-MS/MS analysis relative to control. It counts as subcellular. The settings on record: time 25.0 min.

The target in test [3] is Glycogen synthase kinase-3 beta (Homo sapiens, UniProt P49841). As to the kind of experiment: Inhibition of GSK3B isoform 2 in human HeLa cells lysate at 2 uM pre incubated for 15 mins followed by ATP acyl phosphate probe addition and measured after 10 mins by LC-MS/MS analysis relative to control. It is filed as subcellular. The note with it: time 25.0 min.
Glycogen synthase kinase-3 beta, sequence (P49841 whole entry, looked up, canonical isoform): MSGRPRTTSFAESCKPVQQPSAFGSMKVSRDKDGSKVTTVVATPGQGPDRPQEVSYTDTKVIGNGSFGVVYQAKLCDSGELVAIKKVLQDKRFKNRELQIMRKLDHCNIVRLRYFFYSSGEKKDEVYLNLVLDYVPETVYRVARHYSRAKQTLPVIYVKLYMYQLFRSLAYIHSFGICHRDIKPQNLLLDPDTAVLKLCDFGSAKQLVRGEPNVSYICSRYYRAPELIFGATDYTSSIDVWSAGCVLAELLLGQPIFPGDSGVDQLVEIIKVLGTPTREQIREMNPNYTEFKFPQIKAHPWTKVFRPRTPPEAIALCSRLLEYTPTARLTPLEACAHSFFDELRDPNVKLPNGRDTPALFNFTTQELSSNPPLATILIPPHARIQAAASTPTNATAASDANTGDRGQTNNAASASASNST
In test [4] the target is Serine/threonine-protein kinase greatwall (Homo sapiens, UniProt Q96GX5). As to the kind of experiment: Inhibition of MASTL in human HeLa cells lysate pre incubated for 15 mins followed by ATP acyl phosphate probe addition and measured after 10 mins by LC-MS/MS analysis. It is filed as subcellular.
Serine/threonine-protein kinase greatwall, sequence (Q96GX5 whole entry): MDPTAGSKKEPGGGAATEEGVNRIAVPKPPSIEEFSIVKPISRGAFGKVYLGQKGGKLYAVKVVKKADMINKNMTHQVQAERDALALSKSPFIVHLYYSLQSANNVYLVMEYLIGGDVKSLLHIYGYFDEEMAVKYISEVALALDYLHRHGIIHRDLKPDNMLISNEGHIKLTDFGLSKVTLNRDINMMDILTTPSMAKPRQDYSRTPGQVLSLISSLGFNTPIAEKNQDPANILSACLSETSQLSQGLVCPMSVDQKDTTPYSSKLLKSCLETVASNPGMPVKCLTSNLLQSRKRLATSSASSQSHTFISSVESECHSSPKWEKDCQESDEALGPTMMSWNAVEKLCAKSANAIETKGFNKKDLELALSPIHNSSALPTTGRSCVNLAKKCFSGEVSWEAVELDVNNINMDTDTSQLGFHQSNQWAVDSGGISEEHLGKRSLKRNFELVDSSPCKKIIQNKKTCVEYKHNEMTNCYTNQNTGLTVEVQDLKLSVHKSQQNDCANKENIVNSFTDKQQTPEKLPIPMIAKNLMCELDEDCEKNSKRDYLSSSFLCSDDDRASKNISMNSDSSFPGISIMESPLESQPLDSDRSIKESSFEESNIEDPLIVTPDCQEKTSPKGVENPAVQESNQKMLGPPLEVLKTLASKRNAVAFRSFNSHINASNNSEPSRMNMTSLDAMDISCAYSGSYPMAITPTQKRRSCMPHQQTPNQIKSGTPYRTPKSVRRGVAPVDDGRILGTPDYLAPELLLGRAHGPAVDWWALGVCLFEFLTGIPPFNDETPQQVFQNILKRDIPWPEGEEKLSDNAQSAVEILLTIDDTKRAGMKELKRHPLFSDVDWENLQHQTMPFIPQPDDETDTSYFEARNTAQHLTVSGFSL
Test [5] deals with Inhibitor of nuclear factor kappa-B kinase subunit beta (Homo sapiens, UniProt O14920). As to the kind of experiment: Inhibition of IKKB in human HeLa cells lysate pre incubated for 15 mins followed by ADP acyl phosphate probe addition and measured after 10 mins by LC-MS/MS analysis. It is filed as subcellular.
Test [6] deals with Cyclin-dependent kinase 13 (Homo sapiens, UniProt Q14004). As to the kind of experiment: Inhibition of CHED in human HeLa cells lysate pre incubated for 15 mins followed by ATP acyl phosphate probe addition and measured after 10 mins by LC-MS/MS analysis. It is filed as subcellular. Put shortly: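 KiNativ profiling in HeLa lysate (5 mg/mL total protein). Lysate incubated 15 min with inhibitor at 50, 10, 2, 0.8 or 0 μM. ATP or ADP acylphosphate probe then added (5 μM final) and reacted 10 min. Reaction stopped with urea and analysed by targeted MS, using up to four fragment ions per kinase peptide-probe conjugate. % inhibition taken against untreated lysate. Run in duplicate.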
Cyclin-dependent kinase 13, sequence (Q14004 whole entry, the tested form may be a part): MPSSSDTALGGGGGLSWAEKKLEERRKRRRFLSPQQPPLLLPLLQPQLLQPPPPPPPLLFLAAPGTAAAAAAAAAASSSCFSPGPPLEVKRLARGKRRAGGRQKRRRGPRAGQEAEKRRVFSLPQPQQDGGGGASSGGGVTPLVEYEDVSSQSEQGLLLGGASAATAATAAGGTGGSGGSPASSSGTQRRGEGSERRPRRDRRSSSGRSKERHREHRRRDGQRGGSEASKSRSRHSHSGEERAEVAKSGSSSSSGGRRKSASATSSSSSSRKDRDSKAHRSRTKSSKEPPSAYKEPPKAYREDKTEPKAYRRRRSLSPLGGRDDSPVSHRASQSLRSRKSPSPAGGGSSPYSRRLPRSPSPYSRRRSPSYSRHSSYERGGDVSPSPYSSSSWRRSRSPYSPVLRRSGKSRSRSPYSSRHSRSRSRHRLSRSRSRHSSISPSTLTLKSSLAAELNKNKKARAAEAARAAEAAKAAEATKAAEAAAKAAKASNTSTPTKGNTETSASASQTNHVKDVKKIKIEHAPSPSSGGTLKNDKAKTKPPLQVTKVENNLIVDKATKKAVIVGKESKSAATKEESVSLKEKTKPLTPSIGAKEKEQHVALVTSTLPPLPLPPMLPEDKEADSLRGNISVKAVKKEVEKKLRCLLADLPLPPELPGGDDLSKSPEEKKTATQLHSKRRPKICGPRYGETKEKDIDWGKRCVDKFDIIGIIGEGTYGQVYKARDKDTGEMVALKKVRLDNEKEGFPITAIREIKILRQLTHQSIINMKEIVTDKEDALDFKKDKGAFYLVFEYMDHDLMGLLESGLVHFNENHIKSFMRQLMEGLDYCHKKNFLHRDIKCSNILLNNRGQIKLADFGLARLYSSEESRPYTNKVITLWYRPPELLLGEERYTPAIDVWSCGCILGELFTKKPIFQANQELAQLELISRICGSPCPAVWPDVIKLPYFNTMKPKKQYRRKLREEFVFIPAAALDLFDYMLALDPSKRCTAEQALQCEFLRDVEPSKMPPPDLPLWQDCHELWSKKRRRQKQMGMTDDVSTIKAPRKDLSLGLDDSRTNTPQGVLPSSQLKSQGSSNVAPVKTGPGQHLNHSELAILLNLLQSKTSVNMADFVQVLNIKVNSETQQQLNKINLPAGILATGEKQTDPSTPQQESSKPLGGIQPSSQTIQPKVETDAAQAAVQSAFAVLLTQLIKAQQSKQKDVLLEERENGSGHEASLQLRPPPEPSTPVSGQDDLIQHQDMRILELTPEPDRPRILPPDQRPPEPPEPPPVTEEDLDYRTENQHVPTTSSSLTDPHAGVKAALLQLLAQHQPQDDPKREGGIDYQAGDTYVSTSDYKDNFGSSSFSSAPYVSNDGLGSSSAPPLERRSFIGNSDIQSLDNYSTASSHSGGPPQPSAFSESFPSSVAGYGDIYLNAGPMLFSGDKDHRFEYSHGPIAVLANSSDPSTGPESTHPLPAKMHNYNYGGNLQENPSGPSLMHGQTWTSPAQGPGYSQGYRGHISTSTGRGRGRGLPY

Test [7] in a line: Inhibition of MST4/YSK1 in human HeLa cells lysate pre incubated for 15 mins followed by ADP acyl phosphate probe addition and measured after 10 mins by LC-MS/MS analysis. It counts as subcellular.
The target in test [8] is Mitogen-activated protein kinase 4 (Homo sapiens, UniProt P31152). As to the kind of experiment: Inhibition of ERK4 in human HeLa cells lysate pre incubated for 15 mins followed by ATP acyl phosphate probe addition and measured after 10 mins by LC-MS/MS analysis. It is filed as subcellular.
Mitogen-activated protein kinase 4, sequence (P31152 whole entry): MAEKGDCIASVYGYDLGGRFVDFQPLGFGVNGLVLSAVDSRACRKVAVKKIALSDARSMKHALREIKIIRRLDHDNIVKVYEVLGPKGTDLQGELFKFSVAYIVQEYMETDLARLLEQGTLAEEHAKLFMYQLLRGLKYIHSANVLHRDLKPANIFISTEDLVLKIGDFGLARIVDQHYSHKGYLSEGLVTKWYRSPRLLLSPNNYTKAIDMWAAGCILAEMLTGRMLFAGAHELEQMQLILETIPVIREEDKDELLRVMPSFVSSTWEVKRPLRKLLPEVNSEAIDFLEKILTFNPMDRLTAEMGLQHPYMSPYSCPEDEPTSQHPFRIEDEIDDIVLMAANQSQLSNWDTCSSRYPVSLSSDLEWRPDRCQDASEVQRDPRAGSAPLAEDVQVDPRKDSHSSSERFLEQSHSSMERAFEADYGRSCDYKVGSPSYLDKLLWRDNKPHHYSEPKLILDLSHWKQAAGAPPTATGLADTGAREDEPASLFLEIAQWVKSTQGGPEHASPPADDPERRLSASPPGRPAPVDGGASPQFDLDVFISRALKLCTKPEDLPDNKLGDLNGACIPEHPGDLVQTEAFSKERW
In test [9] the target is Dual specificity mitogen-activated protein kinase kinase; MEK1/2 (Homo sapiens, UniProt P36507+Q02750). As to the kind of experiment: Inhibition of MAP2K1/MAP2K2 in human HeLa cells lysate pre incubated for 15 mins followed by ADP acyl phosphate probe addition and measured after 10 mins by LC-MS/MS analysis. It counts as subcellular.
The target in test [10] is Mitogen-activated protein kinase 7 (Mus musculus) (UniProt Q9WVS8). As to the kind of experiment: Inhibition of BMK1 in mouse MEF cells assessed as increase in p21 protein expression at 5 uM incubated for 16 hrs by Western blot analysis. It counts as cell-based. The procedure, abridged: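 Pml+/+ or Pml−/− MEFs treated ±5 μM inhibitor for 16 h. Lysates western blotted for p21, quantified by densitometry and normalized to GAPDH, relative to untreated Pml+/+ MEF set as 1. n = 3, ±SEM.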
Mitogen-activated protein kinase 7 (Mus musculus), sequence (Q9WVS8 whole entry): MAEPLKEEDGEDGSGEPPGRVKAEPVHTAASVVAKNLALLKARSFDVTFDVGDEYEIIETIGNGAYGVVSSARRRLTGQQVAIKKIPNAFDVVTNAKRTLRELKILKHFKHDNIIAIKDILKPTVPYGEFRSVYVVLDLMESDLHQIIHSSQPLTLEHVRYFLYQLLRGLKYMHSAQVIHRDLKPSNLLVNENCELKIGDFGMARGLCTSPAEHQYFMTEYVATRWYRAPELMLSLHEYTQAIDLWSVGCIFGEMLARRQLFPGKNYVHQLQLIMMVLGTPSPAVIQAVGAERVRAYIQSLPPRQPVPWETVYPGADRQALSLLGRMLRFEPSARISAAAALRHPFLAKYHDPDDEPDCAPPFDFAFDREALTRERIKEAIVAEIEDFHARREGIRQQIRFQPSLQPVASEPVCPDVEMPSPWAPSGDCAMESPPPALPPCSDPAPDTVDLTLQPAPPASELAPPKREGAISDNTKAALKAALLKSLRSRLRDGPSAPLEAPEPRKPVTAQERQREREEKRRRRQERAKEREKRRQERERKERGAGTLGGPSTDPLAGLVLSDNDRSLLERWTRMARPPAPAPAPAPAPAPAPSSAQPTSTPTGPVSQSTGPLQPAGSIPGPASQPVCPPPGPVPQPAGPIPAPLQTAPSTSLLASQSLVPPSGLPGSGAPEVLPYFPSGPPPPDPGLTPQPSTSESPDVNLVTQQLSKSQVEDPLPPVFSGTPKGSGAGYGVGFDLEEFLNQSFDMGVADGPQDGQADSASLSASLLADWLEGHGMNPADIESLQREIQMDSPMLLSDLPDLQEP
A general note: A western blot detects proteins with antibodies after separation by electrophoresis.

Test [11] concerns the target Serine/threonine-protein kinase tousled-like 2 (Homo sapiens, UniProt Q86UE8). Kind of test: Inhibition of TLK2 in human HeLa cells lysate pre incubated for 15 mins followed by ADP acyl phosphate probe addition and measured after 10 mins by LC-MS/MS analysis. It is filed as subcellular.
In test [12] the target is T2, Serine/threonine-protein kinase Nek9 (Homo sapiens) (UniProt Q8TD19).
T2 sequence (whole entry): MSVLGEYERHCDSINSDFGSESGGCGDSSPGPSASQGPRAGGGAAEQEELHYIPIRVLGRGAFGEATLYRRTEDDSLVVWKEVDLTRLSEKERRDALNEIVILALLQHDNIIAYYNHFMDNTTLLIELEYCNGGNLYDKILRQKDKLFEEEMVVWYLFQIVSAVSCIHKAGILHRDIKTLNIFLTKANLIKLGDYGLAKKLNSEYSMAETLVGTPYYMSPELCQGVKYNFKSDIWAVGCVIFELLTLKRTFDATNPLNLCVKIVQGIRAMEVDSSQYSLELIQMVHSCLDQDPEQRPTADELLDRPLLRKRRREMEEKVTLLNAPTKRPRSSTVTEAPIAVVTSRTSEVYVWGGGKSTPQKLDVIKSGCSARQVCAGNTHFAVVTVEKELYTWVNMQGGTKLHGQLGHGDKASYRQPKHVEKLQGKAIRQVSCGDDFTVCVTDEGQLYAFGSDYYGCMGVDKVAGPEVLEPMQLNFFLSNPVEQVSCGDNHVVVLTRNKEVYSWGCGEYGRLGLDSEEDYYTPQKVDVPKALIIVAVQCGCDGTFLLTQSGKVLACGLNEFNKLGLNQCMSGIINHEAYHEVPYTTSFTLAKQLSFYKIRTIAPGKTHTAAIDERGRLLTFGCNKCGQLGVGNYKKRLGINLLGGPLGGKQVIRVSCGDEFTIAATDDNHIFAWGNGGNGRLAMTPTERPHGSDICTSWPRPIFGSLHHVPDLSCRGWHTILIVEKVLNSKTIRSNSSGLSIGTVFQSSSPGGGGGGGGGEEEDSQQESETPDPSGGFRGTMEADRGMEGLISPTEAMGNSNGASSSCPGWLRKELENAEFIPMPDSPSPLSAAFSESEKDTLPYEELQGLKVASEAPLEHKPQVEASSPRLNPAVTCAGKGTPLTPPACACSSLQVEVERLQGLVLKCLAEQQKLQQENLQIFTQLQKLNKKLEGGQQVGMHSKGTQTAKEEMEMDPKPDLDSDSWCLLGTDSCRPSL
Kind of test: Inhibition of NEK9 in human HeLa cells lysate at 10 uM pre incubated for 15 mins followed by ADP acyl phosphate probe addition and measured after 10 mins by LC-MS/MS analysis relative to control. It counts as subcellular. The note with it: time 25.0 min.

Test [13] deals with DNA-dependent protein kinase catalytic subunit (Homo sapiens, UniProt P78527). As to the kind of experiment: Inhibition of PRKDC in human HeLa cells lysate at 50 uM pre incubated for 15 mins followed by ATP acyl phosphate probe addition and measured after 10 mins by LC-MS/MS analysis relative to control. It counts as subcellular. The settings on record: time 25.0 min.

Serine/threonine-protein kinase tousled-like 2, sequence (Q86UE8 whole entry): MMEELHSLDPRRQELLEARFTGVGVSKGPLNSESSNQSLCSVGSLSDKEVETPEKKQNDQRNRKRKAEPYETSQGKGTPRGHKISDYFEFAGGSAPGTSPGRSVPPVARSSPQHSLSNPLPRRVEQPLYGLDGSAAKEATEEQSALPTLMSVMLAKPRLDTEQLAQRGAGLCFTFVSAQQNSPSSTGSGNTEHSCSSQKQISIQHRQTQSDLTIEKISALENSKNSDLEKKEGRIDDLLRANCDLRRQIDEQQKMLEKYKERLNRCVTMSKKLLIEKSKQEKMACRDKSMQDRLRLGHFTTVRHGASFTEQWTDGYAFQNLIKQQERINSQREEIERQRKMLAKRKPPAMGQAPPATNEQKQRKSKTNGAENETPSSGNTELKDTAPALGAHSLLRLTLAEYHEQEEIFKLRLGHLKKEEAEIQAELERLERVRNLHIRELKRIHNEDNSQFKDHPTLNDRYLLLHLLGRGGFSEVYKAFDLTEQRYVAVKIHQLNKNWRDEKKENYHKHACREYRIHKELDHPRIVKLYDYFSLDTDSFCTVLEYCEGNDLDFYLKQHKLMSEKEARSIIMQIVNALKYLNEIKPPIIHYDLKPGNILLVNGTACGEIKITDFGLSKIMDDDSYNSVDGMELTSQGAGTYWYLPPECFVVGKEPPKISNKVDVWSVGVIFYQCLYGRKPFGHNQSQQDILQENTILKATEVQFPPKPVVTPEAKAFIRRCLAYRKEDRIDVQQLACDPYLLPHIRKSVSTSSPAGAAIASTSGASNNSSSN

Regarding `CCOc1cc(N2CCC(O)CC2)ccc1Nc1ncc2c(n1)N(C)c1ccccc1C(=O)N2C`, the result in test [1] was inactive. The inhibition is 10.5% in test [2], 7.8% in test [3], 4.3% in [12] and -3.7% in [13]. In addition, the IC50 in [4], in [5], in test [6], in [7], in test [8] and in test [9] was > 50 µM in each case. For the same molecule, the IC50 in [11] was > 50 µM. The inhibition result in test [10] is “Active”.

For orientation: inhibition means the relative decrease from the control value, in per cent. For orientation: IC50 means the point on the concentration scale where inhibition reaches its midpoint. Low readings indicate higher potency, high ones lower potency.
